Measured values from different studies.
Protocols differ between the studies behind these lines. Converted amounts (≈) assume the structure as drawn.

For COC(=O)C(Cc1ccccc1)n1c(C)nc2c(N)nc(N)nc21 (centres unmarked), the IC50 was 0.039 µM (unidentified influenza virus; viral replication; A549, H1N1 PR8; 24 h).
For C[C@@H]1[C@H](O)[C@@H](C)/C=C/C=C/C=C/C=C/C=C/C=C/C=C/[C@H](O[C@@H]2O[C@H](C)[C@@H](O)[C@H](N)[C@@H]2O)C[C@@H]2O[C@](O)(C[C@@H](O)C[C@@H](O)[C@H](O)CC[C@@H](O)C[C@@H](O)CC(=O)O[C@H]1C)C[C@H](O)[C@H]2C(=O)O, the IC50 was 0.1 µg/mL (Leishmania donovani; parasite growth; THP-1; intracellular, amastigote).
The inhibition of Oc1c(Cl)cc(Cl)c(Cl)c1Cc1c(O)c(Cl)cc(Cl)c1Cl is reported as about 70% (Betapolyomavirus hominis; viral replication, inhibitor, qPCR; Vero; 30 µM, 5 days).
CC(C)(C)OC(=O)N1CCN(c2ccc(-c3cnc4[nH]cc(C(=O)c5cccc(F)c5)c4c3)cn2)CC1 has a viability of 93.7% (A549; cell growth or viability, MTT; 10 µM, 48 h).
Cc1nc2c(N)nc(N)nc2n1C(Cc1ccccc1)C(=O)O (centres unmarked) gave an IC50 of 0.21 µM (unidentified influenza virus; viral replication; A549, H1N1 PR8; 24 h).
For N#Cc1cc2c(-c3ccccc3)n[nH]c2c(Nc2ccccc2)n1, the IC50 was 2.1 µM (PC-3; cell growth or viability, MTS; 48 h).
With O=C(N/N=C1\C(=O)N(Cc2ccccc2)c2ccc(Cl)cc21)c1cc2ccccc2[nH]1 the IC50 was 0.76 µM (A549; cell growth or viability).
With O=c1c(O[C@@H]2O[C@H](CO)[C@H](O)[C@H](O)[C@H]2O)c(-c2ccc(O)c(O)c2)oc2cc(O)cc(O)c12 the IC50 was 6.61 µM (ABTS scavenging, absorbance; 5 min).
N=C(N)c1ccc(OCCCCCOc2ccc(C(=N)N)cc2)cc1 has an IC90 of 9 µg/mL (≈ 26.4 µM) (Leishmania donovani; parasite growth; amastigote).
CC(C)(C)OC(=O)N1CCN(c2ccc(-c3cnc4[nH]cc(C(=O)c5ccc(F)cc5)c4c3)cc2)CC1 has a viability of 91.5% (A549; cell growth or viability, MTT; 10 µM, 48 h).
Cc1ccc(CN2C(=O)/C(=N\NC(=O)c3cc4ccccc4[nH]3)c3ccccc32)cc1 has an inhibition of 91.9% (A549; cell growth or viability; 30 µM).
For O=C(c1cccc(F)c1)c1c[nH]c2ncc(-c3ccc(N4CCNCC4)nc3)cc12, the viability was 62.8% (A549; cell growth or viability, MTT; 10 µM, 48 h).
Nc1ncnc2c([C@@H]3N[C@H](CO)[C@@H](O)[C@H]3O)c[nH]c12 has an inhibition of 0% (unidentified influenza virus; viral replication, inhibitor; MDCK; 0.1 µM).
Cc1nc2c(N)nc(N)nc2n1CC(=O)O has an IC50 of 0.526 µM (unidentified influenza virus; viral replication; A549, H1N1 PR8; 24 h).
The IC50 of O=C(NCCCNc1c2c(nc3ccccc13)CCCC2)c1ccccc1O is reported as 27.7 µM (ABTS scavenging; 1 h).
The IC50 of COc1ccc(O)c(C(C)(C)C)c1 is reported as 5.07 µg/mL (ABTS scavenging).
CCOC(=O)c1c(CSc2ccccc2)n(C)c2cc(Br)c(O)c(CN(C)C)c12.Cl.O gave an MIC50 of over 100 µg/mL (Punta Toro virus; cytopathic effect).
